The EternaBench riboswitch data

System: MS2 coat protein
Assay: apparent Kd, MS2 coat protein; higher = weaker binding; RNA-MaP array; FMN 200 µM where present
Method in brief: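 Binding was read on Illumina sequencing-chip clusters where stalled E. coli RNA polymerase had transcribed each design. A titration of SNAP-549-labelled MS2 coat protein began at 0.7 or 1.5 nM and doubled to 3 µM, once without ligand and once with constant ligand, in 100 mM Tris-HCl pH 7.5, 80 mM KCl, 4 mM MgCl2, BSA, DTT, yeast tRNA and Tween-20. The apparent Kd is the median of filtered per-cluster binding-curve fits, based on green signal normalised to red-channel RNA signal and control-cluster median Fmax.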

[1] = designed as: OFF switch for flavin mononucleotide, no ligand
[2] = ligand present: flavin mononucleotide, designed as: OFF switch for flavin mononucleotide
[3] = designed as: ON switch for flavin mononucleotide, no ligand
[4] = ligand present: flavin mononucleotide, designed as: ON switch for flavin mononucleotide

Sequence	apparent Kd [1] [µM]	apparent Kd [2] [µM]	apparent Kd [3] [µM]	apparent Kd [4] [µM]
GUAUGUUAUGAGGAUAUCGGUGAACAUACACAUCGAGAAGGCAUGACAUGAGGAUCACCCAUGUCAAGGAUGAC	0.0274	0.0578		
GUAGGGUCAGGAUAUACGGGCGGGAGGAUGUAUUGUAGUUGGUAGAAGGGACAUGAGGAUCACCCAUGUGAGAA	0.0343	0.0305		
UCGUGAAGGACAGGAUAUGGACAUGAGGAUCACCCAUGUACAUGGGAAUAUAUACUGAAUUUGUACUAGAAGGGUUACAUAAAC	0.0309	0.0198		
CGCUAAGAGAACGAUACGAGAAGACAUGAGGAUCACCCAUGUAGAAGGACAACGGAAUAAACGUUGUAGGAUAUACACUUAGCG	0.015	0.0206		
UGUGCGUUGAUCUUCGAUCGUUGUACAUGAGGAUCACCCAUGUAGGAUAUUCUAAGACGCAGAUAGGAGAAGGACAUUGGUAUU	0.0106	0.0194		
GGAAAGGACAGAGGAUAUACGUGCUAGAGAUACUAGCAAAAUUUCCUCACAUGAGGAUCACCCAUGUAGAAGGCUGUCCUAUCG	0.0162	0.394		
CUGAAGAGAGAAGGAUAUCACAGGAUGGAGAUCUCUGAAUAAACAUGAGGAUCACCCAUGUCCAGUGAGAAGGUCUCGGUUCCG	0.186	0.195		
UGUCGGAGCAGAGGAUAUUACAUGAGGAUCACCCAUGUAUGAACCAAUAGCUGGAAACAGCAAUGUAAGAAGGCUGCUCCGAGA	0.0133	0.196		
CCUAAGGACACAGGAUAUAGCGCGGUGGCUGGGCUCCAACGGCGAGCGACGCUAGAAGGGUGACCACAUGAGGAUCACCCAUGU			0.517	0.122
CUCGUGUAAGGAUAUGCGGGCGGGCGCGUUUGUGUUUGUUUGUAGAAGGUACAUGAGGAUCACCCAUGUACUGG	0.0255	0.0574		
AAACACAAACAUGAGGAUCACCCAUGUUAUGAAAAUAUUGGGAGAAGGGCGAUUGCAAAGCAAUCGCAGGAUAUUCGUAUUGUG			0.0344	0.0122
UAAAAGACUAGCUGGUAUCUCCACAUGAGGAUCACCCAUGUCUAGGAUAUGAGCAGCAAAGCUGCUUAGAAGGAGACGCUAGUC	0.00767	0.00883		
UCGCUGCGAGGAUAUACAUGAGGAUCACCCAUGUACGGGUCCGGGUUUUCGUCCAUUAGUAGAAGGCGCAGUGA	0.156	0.0606		
GUAUUACAUGAGGAUCACCCAUGUGAGGAUAUCGAUGUAACUAGCAGCGUGCGGGACUCGAGAAGGCACUUGGA	0.0491	0.142		
UAAAUAAAGUAAGGAUAUACAUGAGGAUUUCUCGUAGAAGGUACAAGACAUGAGGAUCACCCAUGUAUCGCUCCGUAGAGCGUA			0.138	0.237
CCGGAAGUACAGGAUAUAGGAGUCGAUAGACUCCUAGAAGGGUAUACAUGAGGAUCACCCAUGUGUCCUACCGG	0.0296	0.0334		
UCGCUGCGAGGAUAUACAUGAGGAUCACCCAUGUGCGGGUCCGGGUCUUCGUCCAUUAGUAGAAGGCGCAGUGA	0.122	0.212		
CUUUUGUGAGGAUAUCAGUAGUAAAAAAAUAAAAUUACUAUUGAGAAGGCACAUGAGGAUCACCCAUGUUCCUC	0.0345	0.168		
GAACUGAAGCAUAGCUUUAGUCGUACAUGAGGAUCACCCAUGUAGGAUAUAGUAGGCAUAGCUUACUAGAAGGAUAGAGUGAUC	0.254	0.106		
GGUUGGCGAGGAUAUACAUGAGGAUCACCCAUGUGGUCCUGCGAUAGAAUAGCCCUUUGUAGAAGGCGCGGGUC	0.044	0.0381		
UAGUAUAAGGGCAUUAAACAUGAGGAUCACCCAUGUACAAUAGAGGAUAUGCAUUUCAGUUUAGAGUAGAAGGUUAGAGAAUAU	0.0356	0.0411		

Sequence	apparent Kd [1] [µM]	apparent Kd [2] [µM]	apparent Kd [3] [µM]	apparent Kd [4] [µM]
CUUUUGUGAGGAUAUCAGUAGUAAAAAAUUAAAAUUACUACUGAGAAGGCACAUGAGGAUCACCCAUGUUCCUC	0.0401	0.284		
CCGGAAACGGGUAGCCUGACAUGAGGAUCACCCAUGUGAUCAGAGGAUAUGGAUCCUAAUUGGAUCCAGAAGGCUGUUGGCUAC			0.0734	0.0275
CGCAAUAUACAGAAGGAGUUAUUUAGAGGUUUACUAGGAUAUGUUCACAUGAGGAUCACCCAUGUCAUAUGGAGUUUUAUUGCG	0.00925	0.00833		
CUGUCGAUAUCAGGAUAUCGAUUAAUUACAUGAGGAUCACCCAUGUUGACAUGGAAUAUAACUUGCGAGAAGGGAUUACGAUAG			0.0283	0.0223
GGGUGCUCACCGCCUUAACAUGAGGAUCACCCAUGUGGAGUGCAGGAUAUACGUUUCUAUCAUACGUAGAAGGGCACCGCGCAG	0.00559	0.00503		
AAUCCACAUGAGGAUCACCCAUGUCAGGAUAUCGCGCGCGCGUUUUCGGUCUUGCGCGCGAGAAGGGACGGCUG	0.0262	0.046		
GCCAUCGCAUGAGGAUAUGCUCCCGUUUCGGGAGCAGAAGGCAUGUCAAAAGACAUGAGGAUCACCCAUGUAGUUAAGAUGGCA			0.122	0.00789
UGGUACAUGGGAGGAUAUGGGUUGAUAACAUGAGGAUCACCCAUGUUAAAUAAGCCGAGAGGCUACCAGAAGGCCCAUGUACCU			0.00729	0.00499
GGAGCCGGUACUGAGGAUAUUCAUAUUAAAACAUGAGGAUCACCCAUGUGGGCCAGAAGGCCUUGGGAGAAGGCAGACCAGCUCG			0.238	0.0221
GUGAGCUCGUGAGGAUAUACAACACUGCUUCGGCAGUGUAUUAAGAUCACAUGAGGAUCACCCAUGUAGAAGGCACGAGCUGAU	0.0145	0.272		
AAUAUAAAGAGCUGGUAACUCAAAACAUGAGGAUCACCCAUGUAGGAUAUCAGCACGAUAAGUGCUGAGAAGGACAUCCAGCUC	0.0165	0.0172		
GGAGCCGGCCUAGGAUAUUUCAUAUUUAAACAUGAGGAUCACCCAUGUAGGCCAGAAGGCCUUGGGAAGAAGGAGGUCGGCUCC			0.0881	0.0175
UACCACCGCACGGACACGUCGAGUCAGGAUAUACAUGAGGAUCACCCAUGUGAAGGCCGGUUCAUGUAGAAGGGACAGGCGUUG	0.0498	0.1		
GGUAGAGAGCAGGAUAUCUUGGGUAAGUAUUGUAGAGAAGGGCUCACAUGAGGAUCACCCAUGUGGUCCAAGAU	0.0139	0.0298		
CGAUAGGACAGAGGAUAUACACAUGAGGAUCACCCAUGUGAUUUCAGCGCGAAAGCGCCAAACAUGUAGAAGGCUGUCCUAUCG	0.0259	0.0106		
ACGACUAGAGGAUAUACAUGAGGAUCACCCAUGUAACUGUCAGGAAACUGACGGAGAUGUAGAAGGCUAGUCGA	0.0168	0.0374		
GUAGCAUGCCAAGGAUAUUCAUAUAGUAGGCAAACAUGAGGAUCACCCAUGUAGUGAGAGCCCUGGGAGAAGGUGGGAUGCUAC			0.0179	0.0161
GCACUGGAUGUAGGAUAUCAGGACGAUAAGUCCUGAGAAGGACAUGAGGAUCACCCAUGUCUCAAGAAACCAGUGCAUAAUAUA	0.013	0.0159		
CAUUAAUUCAUUAUAGUUAUUAUACAGGAUAUGUUACAUGAGGAUCACCCAUGUAUUCUUGGUAAACAGAAGGGUAUUUCUAGU	0.00748	0.0085		
AAAAAACAUGAGGAUCACCCAUGUGAGGAUAUGACGUAAAUAAAGAAAGAAGAAAUCGUCAGAAGGCACACCUA	0.0527	0.0793		
GGAGAUACAUGAGGAUCACCCAUGUAGGAUAUAUAGUAUAUAUAUAGCGAAAGCUAUAUAUAUAUAUAGAAGGGCGUACACACC	0.00767	0.00802		
